How the values were obtained:
Format in all cases: functional
UACC-257 = assay: Growth inhibition of human UACC257 cells at 10 uM after 48 hrs by SRB assay relative to control; details: UACC-257, 48 h, read-out: GI
Outline: (§1)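 NCI screen against its human cancer cell line panel by the standard NCI protocol, SRB protein stain. Single dose of 10 μM. Percent growth inhibition versus control; values above 100% mean the cell population fell below the starting number. Each value is the mean of duplicates.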

ACHN = assay: Growth inhibition of human ACHN cells at 10 uM after 48 hrs by SRB assay relative to control; details: read-out: GI
Outline: (§2)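 Screened at the National Cancer Institute by the standard NCI protocol using the sulforhodamine B assay, which measures cellular protein. Single dose of 10 µM. Result is percent growth inhibition; values above 100% mean cell number fell below the initial population. Values are the average of duplicates.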

SR = assay: Growth inhibition of human SR cells at 10 uM after 48 hrs by SRB assay relative to control; details: read-out: GI; outline: as §1
NCI-H23 = assay: Growth inhibition of human NCI-H23 cells at 10 uM after 48 hrs by SRB assay relative to control; details: NCI-H23, 48 h, read-out: GI; outline: as §2
A549 = assay: Growth inhibition of human A549 cells at 10 uM after 48 hrs by SRB assay relative to control; details: A549, 48 h, read-out: GI; outline: as §2
UO-31 = assay: Growth inhibition of human UO31 cells at 10 uM after 48 hrs by SRB assay relative to control; details: UO-31, 48 h, read-out: GI; outline: as §1
MCF7 = assay: Growth inhibition of human MCF7 cells at 10 uM after 48 hrs by SRB assay relative to control; details: MCF7, 48 h, read-out: GI; outline: as §2
SNB-75 = assay: Growth inhibition of human SNB75 cells at 10 uM after 48 hrs by SRB assay relative to control; details: SNB-75, 48 h, read-out: GI; outline: as §1
SF-295 = assay: Growth inhibition of human SF295 cells at 10 uM after 48 hrs by SRB assay relative to control; details: SF-295, 48 h, read-out: GI; outline: as §2
CCRF-CEM = assay: Growth inhibition of human CCRF-CEM cells at 10 uM after 48 hrs by SRB assay relative to control; details: read-out: GI; outline: as §2
Malme-3M = assay: Growth inhibition of human MALME-3M cells at 10 uM after 48 hrs by SRB assay relative to control; details: read-out: GI; outline: as §2
HCT-15 = assay: Growth inhibition of human HCT15 cells at 10 uM after 48 hrs by SRB assay relative to control; details: HCT-15, 48 h, read-out: GI; outline: as §2
Hs-578T = assay: Growth inhibition of human Hs 578T cells at 10 uM after 48 hrs by SRB assay relative to control; details: read-out: GI; outline: as §2
SN12C = assay: Growth inhibition of human SN12C cells at 10 uM after 48 hrs by SRB assay relative to control; details: read-out: GI; outline: as §2
HT-29 = assay: Growth inhibition of human HT-29 cells at 10 uM after 48 hrs by SRB assay relative to control; details: HT-29, 48 h, read-out: GI; outline: as §2
NCI-H322M = assay: Growth inhibition of human NCI-H322M cells at 10 uM after 48 hrs by SRB assay relative to control; details: read-out: GI; outline: as §2
CAKI-1 = assay: Growth inhibition of human Caki1 cells at 10 uM after 48 hrs by SRB assay relative to control; details: CAKI-1, 48 h, read-out: GI; outline: as §2
TK-10 = assay: Growth inhibition of human TK10 cells at 10 uM after 48 hrs by SRB assay relative to control; details: TK-10, 48 h, read-out: GI; outline: as §1
NCI-H522 = assay: Growth inhibition of human NCI-H522 cells at 10 uM after 48 hrs by SRB assay relative to control; details: NCI-H522, 48 h, read-out: GI; outline: as §2
HOP-92 = assay: Growth inhibition of human HOP92 cells at 10 uM after 48 hrs by SRB assay relative to control; details: HOP-92, 48 h, read-out: GI; outline: as §2
NCI-H460 = assay: Growth inhibition of human NCI-H460 cells at 10 uM after 48 hrs by SRB assay relative to control; details: NCI-H460, 48 h, read-out: GI; outline: as §2
MDA-MB-468 = assay: Growth inhibition of human MDA-MB-468 cells at 10 uM after 48 hrs by SRB assay relative to control; details: MDA-MB-468, 48 h, read-out: GI; outline: as §2
SK-MEL-2 = assay: Growth inhibition of human SK-MEL-2 cells at 10 uM after 48 hrs by SRB assay relative to control; details: SK-MEL-2, 48 h, read-out: GI; outline: as §2
HOP-62 = assay: Growth inhibition of human HOP62 cells at 10 uM after 48 hrs by SRB assay relative to control; details: HOP-62, 48 h, read-out: GI; outline: as §2
COLO 205 = assay: Growth inhibition of human COLO205 cells at 10 uM after 48 hrs by SRB assay relative to control; details: COLO 205, 48 h, read-out: GI; outline: as §2
LOX IMVI = assay: Growth inhibition of human LOXIMVI cells at 10 uM after 48 hrs by SRB assay relative to control; details: read-out: GI; outline: as §2
MOLT-4 = assay: Growth inhibition of human MOLT4 cells at 10 uM after 48 hrs by SRB assay relative to control; details: MOLT-4, 48 h, read-out: GI; outline: as §2
RPMI-8226 = assay: Growth inhibition of human RPMI8226 cells at 10 uM after 48 hrs by SRB assay relative to control; details: RPMI-8226, 48 h, read-out: GI; outline: as §2
786-0 = assay: Growth inhibition of human 786-0 cells at 10 uM after 48 hrs by SRB assay relative to control; details: 786-0, 48 h, read-out: GI; outline: as §2
OVCAR-4 = assay: Growth inhibition of human OVCAR4 cells at 10 uM after 48 hrs by SRB assay relative to control; details: OVCAR-4, 48 h, read-out: GI; outline: as §2
KM12 = assay: Growth inhibition of human KM12 cells at 10 uM after 48 hrs by SRB assay relative to control; details: KM12, 48 h, read-out: GI; outline: as §2
SW-620 = assay: Growth inhibition of human SW620 cells at 10 uM after 48 hrs by SRB assay relative to control; details: SW-620, 48 h, read-out: GI; outline: as §1
IGROV-1 = assay: Growth inhibition of human IGROV1 cells at 10 uM after 48 hrs by SRB assay relative to control; details: IGROV-1, 48 h, read-out: GI; outline: as §2
SK-MEL-28 = assay: Growth inhibition of human SK-MEL-28 cells at 10 uM after 48 hrs by SRB assay relative to control; details: SK-MEL-28, 48 h, read-out: GI; outline: as §2
SF-539 = assay: Growth inhibition of human SF539 cells at 10 uM after 48 hrs by SRB assay relative to control; details: SF-539, 48 h, read-out: GI; outline: as §2
U-251 = assay: Growth inhibition of human U251 cells at 10 uM after 48 hrs by SRB assay relative to control; details: U-251, 48 h, read-out: GI; outline: as §1

COc1ccc(C(=O)Nc2cccc(-c3cc(=O)c4c(OC)c(OC)c(OC)cc4o3)c2)cc1
inhibition of growth at 10 µM (UACC-257): -4.69% | inhibition of growth at 10 µM (ACHN): 53% | inhibition of growth at 10 µM (SR): 71.4% | inhibition of growth at 10 µM (NCI-H23): 42.5% | inhibition of growth at 10 µM (A549): 35.3% | inhibition of growth at 10 µM (UO-31): 73.5% | inhibition of growth at 10 µM (MCF7): 33.5% | inhibition of growth at 10 µM (SNB-75): 32.4% | inhibition of growth at 10 µM (SF-295): 40.4% | inhibition of growth at 10 µM (CCRF-CEM): 72.5% | inhibition of growth at 10 µM (Malme-3M): 46.6% | inhibition of growth at 10 µM (HCT-15): 54.8% | inhibition of growth at 10 µM (Hs-578T): 57.1% | inhibition of growth at 10 µM (SN12C): 50% | inhibition of growth at 10 µM (HT-29): 53.3% | inhibition of growth at 10 µM (NCI-H322M): 44.9% | inhibition of growth at 10 µM (CAKI-1): 42.6% | inhibition of growth at 10 µM (TK-10): 23.3% | inhibition of growth at 10 µM (NCI-H522): 55.5% | inhibition of growth at 10 µM (HOP-92): 93.3% | inhibition of growth at 10 µM (NCI-H460): 57.9% | inhibition of growth at 10 µM (MDA-MB-468): 24.8% | inhibition of growth at 10 µM (SK-MEL-2): 38.7% | inhibition of growth at 10 µM (HOP-62): 27.5% | inhibition of growth at 10 µM (COLO 205): 26.9% | inhibition of growth at 10 µM (LOX IMVI): 58.1% | inhibition of growth at 10 µM (MOLT-4): 76.7% | inhibition of growth at 10 µM (RPMI-8226): 81.2% | inhibition of growth at 10 µM (786-0): 45% | inhibition of growth at 10 µM (OVCAR-4): 38% | inhibition of growth at 10 µM (KM12): 53.7% | inhibition of growth at 10 µM (SW-620): 12% | inhibition of growth at 10 µM (IGROV-1): 46.1% | inhibition of growth at 10 µM (SK-MEL-28): 31% | inhibition of growth at 10 µM (SF-539): 33.7% | inhibition of growth at 10 µM (U-251): 27.7%

Cc1ccc(NC(=O)c2ccc(CN3CCN(C)CC3)cc2)cc1Nc1nccc(-c2cccnc2)n1 [IMATINIB]
inhibition of growth at 10 µM (UACC-257): 2.8% | inhibition of growth at 10 µM (ACHN): -1% | inhibition of growth at 10 µM (SR): 14.6% | inhibition of growth at 10 µM (NCI-H23): 17.1% | inhibition of growth at 10 µM (A549): 3.8% | inhibition of growth at 10 µM (UO-31): 7.6% | inhibition of growth at 10 µM (MCF7): 8.1% | inhibition of growth at 10 µM (SNB-75): 0.6% | inhibition of growth at 10 µM (SF-295): 15.1% | inhibition of growth at 10 µM (CCRF-CEM): 6.6% | inhibition of growth at 10 µM (Malme-3M): -13.7% | inhibition of growth at 10 µM (HCT-15): 11.5% | inhibition of growth at 10 µM (Hs-578T): 9.9% | inhibition of growth at 10 µM (SN12C): 6% | inhibition of growth at 10 µM (HT-29): 47.1% | inhibition of growth at 10 µM (CAKI-1): -0.2% | inhibition of growth at 10 µM (TK-10): -10% | inhibition of growth at 10 µM (HOP-92): 43.7% | inhibition of growth at 10 µM (NCI-H460): 3.2% | inhibition of growth at 10 µM (MDA-MB-468): 29.1% | inhibition of growth at 10 µM (COLO 205): -1.1% | inhibition of growth at 10 µM (LOX IMVI): 11.6% | inhibition of growth at 10 µM (MOLT-4): 18% | inhibition of growth at 10 µM (RPMI-8226): 12.6% | inhibition of growth at 10 µM (786-0): 5% | inhibition of growth at 10 µM (OVCAR-4): -0.1% | inhibition of growth at 10 µM (KM12): -6.7% | inhibition of growth at 10 µM (SW-620): -10% | inhibition of growth at 10 µM (IGROV-1): -18.6% | inhibition of growth at 10 µM (SK-MEL-28): -9.4% | inhibition of growth at 10 µM (SF-539): 24.5% | inhibition of growth at 10 µM (U-251): 10.6%
